Measured values reported in ChEMBL document CHEMBL4513216, “Probing the Open Global Health Chemical Diversity Library for Multistage-Active Starting Points for Next-Generation Antimalarials” (ACS Infect Dis, 2020).

Test: Toxicity liver stage against HepG2, at 10uM
Format: cell-based
Design: test concentration 10 uM, cell line HepG2-A16-CD81EGFP
Settings: human, HepG2-A16-CD81EGFP cells; read-out: INHIBITION
Method in brief: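 Uninfected HepG2-A16-CD81EGFP cells, 3 × 10^3 per well, 1536-well, plated on prespotted compound at 10 μM final, parasite-free screening media added to match infected plates; puromycin 10 μM positive, DMSO 0.5% negative; run in parallel with 48 h PbLuc assay at 37 °C, 5% CO2; viability by CellTiter-Glo luminescence, normalized to controls.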

Compound	cytotoxicity at 10 µM [%]
CC(C)N(C)Cc1ncn2c1CN(C(=O)C1CCCO1)CCC2 (stereo not drawn)	-103
CC(C)CS(=O)(=O)N1CCC2(CN(c3cccc(F)c3)C(=O)CN2C)C1 (stereo not drawn)	-75.2
CC1=CCN(S(=O)(=O)c2cccc(C(=O)N3CCOCC3)c2)CC1	4.9
C1CCN(CCO[C@@H]2CC[C@H]3[C@H]2OCCN3CC2CCOCC2)C1	2.98
COC(=O)C1(C)CCN(C(=O)NCCc2c(C)[nH]c3ccccc23)C1 (stereo not drawn)	0.807
Cc1ncsc1C(=O)NC1CCN(Cc2cccc3c2OCCO3)CC1	-4.68
CCSc1cc(C(=O)NCCc2nnc(-c3ccco3)[nH]2)ccn1	6.14
Cc1ccc(C)c(S(=O)(=O)N2CCN(C)C3(CCC(=O)N(C)CC3)C2)c1 (stereo not drawn)	7.01
COCC(C)(C#N)NC(=O)c1cn(-c2cccc(Cl)c2F)nn1 (stereo not drawn)	0.472
Cc1ccccc1OCCn1cnc2oc(C)c(C(=O)O)c2c1=O	11
Cc1ccccc1CN(CC(=O)O)C(=O)COCC1CC1	-1.92
CCN(CC)Cc1ccc(C(=O)NC2CCc3cc(F)ccc32)o1 (stereo not drawn)	-9.03
CC(C)C(Nc1nc(C(F)(F)F)nc2ccccc12)C(=O)O (stereo not drawn)	-1.98
Cc1cccc2c1ccn2CCC(=O)Nc1c2c(nn1C)CSC2	3.03
O=S(=O)(C1CC1)N1CCCn2nnc(Cn3cccc3)c2C1	9.39
CS(=O)(=O)c1snnc1C1CCN(Cc2ccncc2)CC1	2.31
CCC(=O)N1CCC(O)(c2ncc(OC)nc2OC)CC1	3.03
NC(=O)NCC(=O)N1CCCC(c2nccn2CC2CCC2)C1 (stereo not drawn)	-4.59
Cn1ccnc1CCNC(=O)NCCC1CCCCO1 (stereo not drawn)	-1.94
COCCN(Cc1ccccc1)c1cc(C)ncn1	7.41
CCc1ncc2c(n1)CN(c1cc(NC3CC3)nc(N)n1)C2	5.75
O=C(Cc1cccc(F)c1)NCCNCc1cccc(O)c1	-9.5
Cc1cn[nH]c1C1CCCN1Cc1ccc(F)c(F)c1 (stereo not drawn)	4.14

Compound	cytotoxicity at 10 µM [%]
COc1cc(N(C)Cc2noc(CC(C)C)n2)ncn1	-0.71
CC(NCCc1nccn1Cc1ccccc1)c1ccsc1 (stereo not drawn)	8.4
CCc1n[nH]c(C(=O)NCCn2ccnc2C)c1C	-9.29
CN(Cc1ccccc1)C(=O)CN1CCCC(Cn2cncn2)C1 (stereo not drawn)	-11.8
COc1ccccc1NC(=O)NC(C)c1nc[nH]n1 (stereo not drawn)	2.8
NC1(CNC(=O)c2cc3ccccc3[nH]2)CCCC1	15.5
NC(=O)CC1CCCCN1C(=O)c1ccc2cc[nH]c2c1 (stereo not drawn)	-4.02
CCn1ncc2c1C(COCC1CC1)CN(C(=O)c1ccncn1)C2 (stereo not drawn)	-74.8
CCN(CC)C(=O)C1CCC(=O)N(CCc2cccc(F)c2)C1 (stereo not drawn)	-4.92
O=C(c1n[nH]c2c1CCN(Cc1nccs1)C2)N1CCOCC1	-144
CS(=O)(=O)NC1CCCN(c2ccc(C#N)cn2)C1 (stereo not drawn)	-12.7
Cc1n[nH]c(C)c1NC(=O)CN1CCc2c(nc(C(C)C)n2C)C1	-5.68
COCCOc1ccc(NC(=O)N(CC2CCOC2)C2CC2)cn1 (stereo not drawn)	-1.29
COc1ccc(C)cc1NC(=O)c1c(C)cn(C)c1CC(=O)O	-0.713
COc1cccc(CN2C[C@@H]3COC[C@]3(CN3CCOCC3)C2)c1	-80.6
C[S+]([O-])CCNCc1ccc(OCc2cscn2)cc1 (stereo not drawn)	-138
Cc1cc(CN(C)C(=O)c2ccc(N(C)C)nc2)no1	-5.4
CCCc1n[nH]c(C2CN(C(=O)c3ccc[nH]3)CCO2)n1 (stereo not drawn)	-9.29
O=C(Nc1cccc(N2CCCC2)c1)C1CCCN1c1nccs1 (stereo not drawn)	-6.08
COCc1nc(CNC(=O)c2cc(C)c(C)[nH]c2=O)no1	4.19
Cn1ccnc1CNC(=O)Nc1ccc(OC2CCC2)c(F)c1	-4.92
Cc1nn(C)c(C)c1C1CCCN1Cc1nc(-c2ccccn2)no1 (stereo not drawn)	-5.29
CN(Cc1nccn1C)C(=O)c1cccc(CCC(C)(C)O)c1	1.26

Compound	cytotoxicity at 10 µM [%]
O=C(CS(=O)(=O)C1CCCC1)NC1CCc2nccn2C1 (stereo not drawn)	-17
COc1c(C)cnc(CN(C)C(=O)c2ccccc2O)c1C	-14.3
Cc1ccccc1C1(CN)CCOCC1	7.93
Cc1nc(CN2CCO[C@@H]3CN(C(=O)CC4CC4)CC[C@@H]3C2)cs1	3.79
CC(C(=O)NCC1CCCCC1)S(=O)(=O)Cc1csc(-c2cccs2)n1 (stereo not drawn)	-9.44
Oc1cccc(-c2cc(C3CCN(Cc4cncnc4)C3)ccn2)c1 (stereo not drawn)	5.06
CCNc1cc2c(nn1)CCN(C(=O)Cc1noc3ccccc13)C2	-7.42
Oc1cc(CCC2CCCCN2)cc(-c2ccncc2)c1 (stereo not drawn)	-12.7
Cc1ccc2c(c1)C1(CCN(C(N)=O)CC1)CN2CC1CC1	-109
Cc1nccn1-c1ccc(CNS(=O)(=O)N2CCCC(C)C2)cn1 (stereo not drawn)	5.39
CSCCCn1ccnc1-c1cccc(C#N)c1	-13.3
CNS(=O)(=O)CCNCC1(O)CCCN(CCC2CCCCC2)C1=O (stereo not drawn)	0.28
COc1ccc(CN2CCC3(CCCN(c4ncc(F)cn4)C3)C2)cc1 (stereo not drawn)	62.8
Cc1ccc(N2CCO[C@H]3CN(Cc4cnn(C)c4)C[C@H]32)nn1	3.86
O=C(Cn1nc(Br)nc1Br)N1CCCC1	5.38
CCc1nc2n(n1)CC(NCc1nc3ccccc3o1)CC2 (stereo not drawn)	12.4
COc1ccc(OC)c(CNCc2ccnc(N3CCCCC3)c2)c1	0.25
O=C(CCC1CCCCC1)NCc1nnc2ccccn12	3.47
COCCN(Cc1cccc(C#N)c1)Cc1nnsc1Cl	7.96
Cc1ccc(OCC(=O)Nc2cnccc2SCCCO)cc1C	-2.35
CSC(CNS(C)(=O)=O)c1cccc(Cl)c1 (stereo not drawn)	6.27
CN(C)c1cccc(C(=O)N2CCc3ccc(=O)[nH]c3CC2)c1	9.23
Cn1ccnc1S(=O)(=O)C(C(=O)N1CCCCC1)c1ccccc1 (stereo not drawn)	24.5

Compound	cytotoxicity at 10 µM [%]
CC(C)NC(=O)N1CCC2(CC(=O)N(c3cccc(C#N)c3)C2)C1 (stereo not drawn)	5.66
CC1(C(N)=O)CCCN(c2cnccn2)C1 (stereo not drawn)	-17.8
Cc1ccc(CN(CCN(C)C)C(=O)Nc2cc(C(N)=O)ccc2C)s1	13.1
Cc1ccc(S(=O)(=O)NCc2[nH]ncc2Br)cc1F	12.6
CCn1nccc1CNC(=O)C1CCCO1 (stereo not drawn)	-2.21
O=C(COc1coc(CN2CCOCC2)cc1=O)Nc1ccc(Cl)cc1	-6.51
CCC1(CC)CC(=O)N(CC(O)c2cccc(F)c2)C1=O (stereo not drawn)	-3.43
Cn1ccc2cc(CC3COCCN(C(=O)c4ccccn4)C3)ccc21 (stereo not drawn)	4.57
CNC(=O)CN1CCCC(Cc2ccccc2OC)C1 (stereo not drawn)	-8.53
Cc1ccc(C)c(OCCNC(=O)C2CCOC2)c1 (stereo not drawn)	-2.73
Cc1ccc(CC(=O)N2CCc3nnc(N(C)C)cc3C2)s1	-9.01
COCCn1ccnc1CN(Cc1ccccn1)Cc1sccc1C	2.16
O=C(CCc1nc(Cl)n[nH]1)NC1CCCN(C2Cc3ccccc3C2)C1 (stereo not drawn)	-18.9
CC(=O)Nc1ccc(CNC2CCCSC2)cc1 (stereo not drawn)	-10.5
O=C(NCCc1ccco1)Nc1cc(C(F)(F)F)c[nH]c1=O	-12.3
C1CCC(CO[C@@H]2CC[C@H]3[C@H]2OCCN3CC2CCOCC2)C1	11.4
Cc1ccccc1-n1cnc(Cl)c1CO	8.48
COc1ccnc(N2CCN(C(=O)Cc3csc(C)n3)CC2)n1	-15.6
Cc1cccc(C(C(=O)N2CC(c3cccnc3)C2)N(C)C)c1 (stereo not drawn)	-4.8
CCS(=O)(=O)N1CCc2ccc(NC(=O)NC3CCCCC3)cc21	-4.56
Cc1cc(CN(C)C(=O)NCc2ccccn2)no1	1.62
O=C(c1ccnnc1)N1C[C@H]2CCC[C@@]2(COCc2ccccn2)C1	-78.7
Cc1cccc(CN2CCc3c(CNC(=O)CC#N)nn(C)c3C2)n1	4.89

Compound	cytotoxicity at 10 µM [%]
CCn1ccnc1CN1CCCC1C(=O)Nc1nccs1 (stereo not drawn)	-6.7
CN(C)C(=O)N1CC[C@]2(O)CCN(C(=O)c3ccc(C#N)nc3)C[C@@H]2C1	-51
CCn1ncc2c1NC(=O)C(C#N)C21CCCC1 (stereo not drawn)	-0.242
O=C(NCCSC1CCCC1)c1cc(Cl)ccn1	-15.5
O=C(c1cnoc1)N1CCC[C@]2(C[C@@H](OCc3ccccn3)CO2)C1	-9.47
CCC(COC)NC(=O)N1CCC(n2ccc(C(F)(F)F)n2)CC1 (stereo not drawn)	-12
O=C(N[C@H]1CN[C@H]2CCCO[C@H]21)c1cscn1	-13.7
Cc1ccc(CN(Cc2ccncc2)C2CC(C)(C)NC(C)(C)C2)o1	-12.3
Cc1cc(N(C)Cc2ccsc2)n2nc(C)c(C)c2n1	1.7
COc1cccc(C(=O)NCCCN2CCc3ccccc3C2)c1OC	6.67
CCOc1ccc(NC(=O)CN2CCN(c3nccn3C)CC2)cc1	4.05
CC(C)(NCC(=O)NCC(F)(F)F)c1ccc2c(c1)OCCO2	-8.23
Cn1cncc1CNC1CC2(CCN(S(C)(=O)=O)CC2)c2ccccc21 (stereo not drawn)	1.55
CC1CCCCN1C(=O)c1ccc(=O)[nH]n1 (stereo not drawn)	3.95
CC(C)c1ocnc1C(=O)N1CCCC(c2ccn[nH]2)C1 (stereo not drawn)	-3.92
O=C(NCC(O)COc1cccc(F)c1)C1(c2ccc(F)cc2)CC1 (stereo not drawn)	0.884
CCOCC(=O)NCc1cc(C2CC2)n(C2CCCC2)n1	-0.165
COCCC(=O)N1CCN(CC(C)C)c2nc(C)ccc2C1	11.3
CN1CC(=O)N(c2ccsc2)CC12CCN(C(=O)c1ccc[nH]1)C2 (stereo not drawn)	-71.8
COc1c(CNCC(O)c2cccc(F)c2)c(C(C)C)nn1C (stereo not drawn)	2.31
CO[C@H]1CO[C@@]2(CCCN(S(=O)(=O)c3ccccc3)C2)C1	-81.9
